# Data: ChEMBL document CHEMBL3407413, “Repositioning proton pump inhibitors as anticancer drugs by targeting the thioesterase domain of human fatty acid synthase” (J Med Chem, 2015)
# The source made the active and inactive calls. The rule behind the calls is not given here.
# Assays:
# [1] = system: BXPC-3; test: Effect of FASN expression of human BxPC3 cells at 3.75 uM by Western blot analysis; type: functional, cell-based
# In short: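 BxPC-3 pancreatic cancer cells given the supplement; FASN protein read by Western blot, with actin as the loading control.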
# [2] = system: BXPC-3; test: Effect of survival of human BxPC3 cells at 3.75 uM by MTT assay; type: functional, cell-based
# In short: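 BxPC-3 pancreatic cancer cells given the supplement alone; growth read by MTT assay against a DMSO control; n = 3.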
# [3] = molecular target: T1, Fatty acid synthase (Homo sapiens, UniProt P49327)
# T1 sequence (P49327 whole entry): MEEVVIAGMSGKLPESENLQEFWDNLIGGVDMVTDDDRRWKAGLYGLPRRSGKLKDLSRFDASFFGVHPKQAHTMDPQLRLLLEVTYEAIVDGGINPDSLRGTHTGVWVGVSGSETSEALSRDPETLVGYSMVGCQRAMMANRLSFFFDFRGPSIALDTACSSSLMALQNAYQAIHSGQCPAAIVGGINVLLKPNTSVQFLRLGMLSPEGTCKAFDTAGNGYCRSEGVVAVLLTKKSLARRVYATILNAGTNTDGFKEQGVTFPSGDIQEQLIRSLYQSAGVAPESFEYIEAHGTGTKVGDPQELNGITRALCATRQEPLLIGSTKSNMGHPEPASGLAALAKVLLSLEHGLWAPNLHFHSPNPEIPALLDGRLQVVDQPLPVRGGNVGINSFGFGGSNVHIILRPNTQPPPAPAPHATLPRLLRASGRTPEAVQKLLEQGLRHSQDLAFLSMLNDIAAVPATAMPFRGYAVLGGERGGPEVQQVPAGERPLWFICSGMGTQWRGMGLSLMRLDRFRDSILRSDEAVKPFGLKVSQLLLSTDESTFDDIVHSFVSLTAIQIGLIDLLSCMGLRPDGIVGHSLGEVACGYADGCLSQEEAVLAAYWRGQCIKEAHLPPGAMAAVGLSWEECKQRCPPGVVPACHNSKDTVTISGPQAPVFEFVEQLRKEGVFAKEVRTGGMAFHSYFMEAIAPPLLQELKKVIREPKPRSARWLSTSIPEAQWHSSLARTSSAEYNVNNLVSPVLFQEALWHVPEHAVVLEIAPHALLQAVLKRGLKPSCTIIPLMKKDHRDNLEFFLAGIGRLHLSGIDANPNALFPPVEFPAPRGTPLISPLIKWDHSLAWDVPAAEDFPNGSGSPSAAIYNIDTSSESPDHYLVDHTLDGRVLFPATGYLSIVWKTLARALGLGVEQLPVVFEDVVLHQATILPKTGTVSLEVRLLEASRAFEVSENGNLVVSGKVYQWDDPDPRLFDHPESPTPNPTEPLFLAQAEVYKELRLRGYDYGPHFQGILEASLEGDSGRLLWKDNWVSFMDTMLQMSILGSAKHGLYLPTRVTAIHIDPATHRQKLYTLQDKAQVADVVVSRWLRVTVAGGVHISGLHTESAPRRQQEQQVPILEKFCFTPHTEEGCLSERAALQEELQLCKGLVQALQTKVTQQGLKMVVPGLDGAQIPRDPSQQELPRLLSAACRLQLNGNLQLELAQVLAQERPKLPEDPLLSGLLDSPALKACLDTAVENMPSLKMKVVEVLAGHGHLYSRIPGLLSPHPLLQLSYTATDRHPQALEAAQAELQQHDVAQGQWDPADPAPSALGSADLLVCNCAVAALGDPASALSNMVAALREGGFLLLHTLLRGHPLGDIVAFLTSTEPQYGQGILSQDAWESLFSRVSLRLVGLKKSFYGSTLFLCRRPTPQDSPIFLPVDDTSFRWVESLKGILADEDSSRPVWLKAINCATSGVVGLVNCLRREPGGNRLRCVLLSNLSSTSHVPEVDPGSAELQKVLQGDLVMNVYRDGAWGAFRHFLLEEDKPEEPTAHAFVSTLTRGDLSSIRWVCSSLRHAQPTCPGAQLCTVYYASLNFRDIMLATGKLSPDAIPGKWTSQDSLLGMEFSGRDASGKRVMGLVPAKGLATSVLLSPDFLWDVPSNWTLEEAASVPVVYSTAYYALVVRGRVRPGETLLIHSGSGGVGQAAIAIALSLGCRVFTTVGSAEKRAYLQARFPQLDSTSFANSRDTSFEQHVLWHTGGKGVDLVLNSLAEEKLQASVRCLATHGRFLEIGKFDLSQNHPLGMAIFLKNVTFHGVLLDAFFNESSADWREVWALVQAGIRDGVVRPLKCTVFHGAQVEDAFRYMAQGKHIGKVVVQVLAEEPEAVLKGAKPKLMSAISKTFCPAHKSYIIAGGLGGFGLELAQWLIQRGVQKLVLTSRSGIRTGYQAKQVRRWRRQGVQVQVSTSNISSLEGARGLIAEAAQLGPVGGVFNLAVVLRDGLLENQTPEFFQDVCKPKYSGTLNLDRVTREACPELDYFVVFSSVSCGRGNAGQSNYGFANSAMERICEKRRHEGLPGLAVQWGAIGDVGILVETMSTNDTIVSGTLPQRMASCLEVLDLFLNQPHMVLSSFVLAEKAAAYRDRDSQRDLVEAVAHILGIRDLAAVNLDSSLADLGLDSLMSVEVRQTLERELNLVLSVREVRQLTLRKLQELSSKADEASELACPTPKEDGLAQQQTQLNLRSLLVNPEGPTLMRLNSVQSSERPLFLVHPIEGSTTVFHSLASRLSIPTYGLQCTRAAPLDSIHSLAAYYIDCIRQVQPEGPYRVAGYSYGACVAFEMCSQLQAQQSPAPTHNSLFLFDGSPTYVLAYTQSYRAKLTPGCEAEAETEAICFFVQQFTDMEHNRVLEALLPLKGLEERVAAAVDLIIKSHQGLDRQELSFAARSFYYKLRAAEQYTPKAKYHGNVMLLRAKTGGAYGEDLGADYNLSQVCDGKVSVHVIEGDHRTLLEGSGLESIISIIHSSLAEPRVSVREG
# [4] = system: PANC-1; test: Inhibition of survival of wild-type FASN overexpressing human PANC1 cells after 10 to 14 days by crystal violet staining-based colony formation assay; type: functional, cell-based
# In short: (§1)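 Cells seeded at 100/well (PANC-1, including stable vector- or wild-type FASN-transfected lines) or 200/well (BxPC-3) and grown 24 h. Then cultured continuously with PPIs or DMSO vehicle for 10–14 days, stained with crystal violet and colonies counted manually. Three independent experiments.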
# [5] = system: BXPC-3; test: Induction of apoptosis in human BxPC3 cells assessed as PARP1 cleavage after 24 hrs by Western blot analysis; type: functional, cell-based
# In short: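 Harvested and analysed by Western blot with an antibody specific to cleaved PARP-1; actin as loading control.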
# [6] = system: BXPC-3; test: Effect on pH homeostasis in human BxPC3 cells assessed as change in extracellular pH at 100 uM after 72 hrs by pH metry; type: functional, cell-based
# In short: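 Culture medium was collected, cleared of cell debris by centrifugation, and measured with a pH meter.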
# [7] = system: PANC-1; test: Inhibition of survival of human PANC1 cells after 10 to 14 days by crystal violet staining-based colony formation assay; type: functional, cell-based; in short: as §1
# [8] = system: PANC-1; test: Inhibition of survival of vector-transfected human PANC1 cells after 10 to 14 days by crystal violet staining-based colony formation assay; type: functional, cell-based; in short: as §1
# [9] = system: BXPC-3; test: Cytotoxicity against human BxPC3 cells by MTT assay in presence of 3.75 uM palmitate; type: functional, cell-based
# [10] = system: BXPC-3; test: Induction of apoptosis in human BxPC3 cells in presence of 3.75 uM palmitate; type: functional, cell-based
# [11] = molecular target: T1, Fatty acid synthase; remark: listed apart in the source
# [12] = system: PANC-1; test: Induction of apoptosis in human PANC1 cells assessed as cytoplasmic histone-associated DNA fragments after 72 hrs by ELISA method; type: functional, cell-based
# [13] = system: PANC-1; test: Effect on FASN expression in human PANC1 cells at 12.5 to 200 uM after 30 mins by Western blot analysis; type: functional, cell-based
# [14] = system: BXPC-3; test: Effect on pH homeostasis in human BxPC3 cells assessed as change in intracellular pH at 12.5 to 100 uM after 72 hrs by pHrodo red dye-based fluorescence assay; type: functional, cell-based
# In short: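 Loaded with pHrodo red intracellular pH dye and fluorescence read in-well. Fluorescence converted to pH using a calibration kit standard curve (fluorescence vs pH). Three independent experiments.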
# [15] = molecular target: T1, Fatty acid synthase; test: Inhibition of purified recombinant FASN TE activity (unknown origin) using 4-MUH as substrate preincubated for 30 mins before substrate addition measured after 1 hr by fluorescence assay
SMILES,Activity [1],Activity [2],IC50 [3],inhibition [4],Activity [5],Activity [6],inhibition [7],inhibition [8],Activity [9],Activity [10],IC50 [11],Activity [12],Activity [13],Activity [14],IC50 [15],Ki [15]
CCCCCCCCCCCCCCCC(=O)O,inactive,inactive,–,–,–,–,–,–,–,–,–,–,–,–,–,–
Cc1c(OCC(F)(F)F)ccnc1C[S+]([O-])c1nc2ccccc2[nH]1 (stereo unspecified) [LANSOPRAZOLE],–,–,93 µM,Active,Dose-dependent effect,inactive,Dose-dependent effect,inactive,inactive,inactive,124 µM,Dose-dependent effect,inactive,inactive,46.7 µM,5.3 µM
